# Active and inactive are the calls of the source. The calls are words filed in the database; no cut-off is given here.
# How the values were obtained:
# Mus musculus [1] = assay: Toxicity in Swiss mouse assessed as change in motor coordination by measuring number of falls from the rotating rod at 30 mg/kg, ip administered 30 mins prior to testing measured for 2 mins by rotarod test relative to control; format: organism-based; details: in vivo
# In short: (§1)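 The same mice used for marble burying were placed on a rotarod at 4 r.p.m. for 2 min. No fall was scored success, one fall partial, and two falls failure.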
# Liver [2] = assay: Metabolic stability in rat liver microsomes assessed as compound remaining at 4 uM measured after 30 mins in presence of NADPH by LC-MS/MS analysis; format: ADME, microsome; details: 0.5 h
# In short: (§2)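 Human, mouse or rat liver microsomes were incubated with compound at 4 μM final for 30 min at 37 °C (n = 1). Percent of parent remaining was quantified by LC-MS/MS.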
# Mus musculus [3] = assay: Anxiolytic-like activity in Swiss Webster mouse marble burying model of anxiety assessed as suppression of marble burying activity at 30 mg/kg, ip administered 30 mins prior to test relative to vehicle-control; format: functional, organism-based
# In short: (§3)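 Male NIH Swiss Webster mice (n = 10) received vehicle or compound at 10 or 30 mg/kg i.p. 30 min before marble burying testing. Sedation-like behaviour was noted by observation. Analysis was ANOVA with Dunnett's test vs vehicle.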
# [4] = biological target: T1, GABA-A receptor; alpha-1/beta-3/gamma-2 (Homo sapiens, UniProt P14867+P18507+P28472); assay: Binding affinity to human GABAA alpha1beta3gamma2 receptor expressed in HEK293 cells assessed as GABA-induced membrane potential change preincubated for 3 mins followed by addition of GABA measured after 3 mins by FLIPR assay; format: cell-based
# T1 sequence (P14867 whole entry): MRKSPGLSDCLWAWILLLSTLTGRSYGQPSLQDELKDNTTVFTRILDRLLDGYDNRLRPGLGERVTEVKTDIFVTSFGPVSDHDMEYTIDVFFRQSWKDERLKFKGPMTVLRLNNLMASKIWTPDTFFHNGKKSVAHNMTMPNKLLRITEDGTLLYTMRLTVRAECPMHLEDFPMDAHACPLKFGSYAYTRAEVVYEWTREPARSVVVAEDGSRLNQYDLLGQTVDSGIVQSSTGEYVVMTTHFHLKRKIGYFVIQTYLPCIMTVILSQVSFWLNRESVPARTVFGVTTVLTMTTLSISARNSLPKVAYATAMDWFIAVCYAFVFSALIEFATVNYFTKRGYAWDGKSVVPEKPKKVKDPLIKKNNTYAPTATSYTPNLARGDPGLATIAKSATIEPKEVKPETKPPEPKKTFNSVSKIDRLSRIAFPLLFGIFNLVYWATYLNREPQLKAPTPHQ
# T1 sequence (P18507 whole entry): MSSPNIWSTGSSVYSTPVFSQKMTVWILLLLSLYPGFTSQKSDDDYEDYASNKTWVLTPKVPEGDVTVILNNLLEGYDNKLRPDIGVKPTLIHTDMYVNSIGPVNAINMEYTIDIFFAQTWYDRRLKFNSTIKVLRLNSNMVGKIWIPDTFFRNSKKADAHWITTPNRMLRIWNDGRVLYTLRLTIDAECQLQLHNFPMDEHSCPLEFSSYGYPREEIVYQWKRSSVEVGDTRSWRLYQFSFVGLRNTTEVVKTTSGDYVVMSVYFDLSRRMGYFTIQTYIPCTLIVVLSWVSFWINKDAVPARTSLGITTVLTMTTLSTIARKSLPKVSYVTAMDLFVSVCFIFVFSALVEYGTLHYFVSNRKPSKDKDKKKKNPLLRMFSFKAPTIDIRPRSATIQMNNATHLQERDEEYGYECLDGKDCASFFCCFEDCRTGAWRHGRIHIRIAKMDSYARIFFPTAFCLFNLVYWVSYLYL
# T1 sequence (P28472 whole entry): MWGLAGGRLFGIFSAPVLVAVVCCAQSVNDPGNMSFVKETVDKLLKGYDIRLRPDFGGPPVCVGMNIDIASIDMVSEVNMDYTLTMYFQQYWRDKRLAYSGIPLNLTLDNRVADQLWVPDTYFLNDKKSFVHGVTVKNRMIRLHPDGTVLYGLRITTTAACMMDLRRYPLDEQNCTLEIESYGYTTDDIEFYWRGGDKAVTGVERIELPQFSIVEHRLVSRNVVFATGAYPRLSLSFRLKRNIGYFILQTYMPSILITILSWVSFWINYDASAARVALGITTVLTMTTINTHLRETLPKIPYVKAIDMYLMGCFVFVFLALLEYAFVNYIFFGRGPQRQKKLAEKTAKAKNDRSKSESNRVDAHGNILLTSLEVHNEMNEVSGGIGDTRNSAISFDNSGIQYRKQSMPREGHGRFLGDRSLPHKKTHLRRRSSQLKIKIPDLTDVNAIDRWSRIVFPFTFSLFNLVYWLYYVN
# In short: (§4)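 Stably transfected HEK293T cells expressing α1β3γ2 (n = 2) or α3β3γ2 (n = 1) GABAARs. Membrane potential was read as fluorescence changes on a FLIPR Tetra, and EC50 was derived.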
# Mus musculus [5] = assay: Anxiolytic-like activity in Swiss Webster mouse marble burying model of anxiety assessed as suppression of marble burying activity at 10 mg/kg, ip administered 30 mins prior to test relative to vehicle-control; format: functional, organism-based; in short: as §3
# [6] = biological target: T2, GABA-A receptor; alpha-3/beta-3/gamma-2 (Homo sapiens, UniProt P18507+P28472+P34903); assay: Binding affinity to human GABAA alpha3beta3gamma2 receptor expressed in HEK293 cells assessed as GABA-induced membrane potential change preincubated for 3 mins followed by addition of GABA measured after 3 mins by FLIPR assay; format: cell-based; in short: as §4
# T2 sequence (P18507 whole entry): T1 sequence (P18507 whole entry)
# T2 sequence (P28472 whole entry): T1 sequence (P28472 whole entry)
# T2 sequence (P34903 whole entry): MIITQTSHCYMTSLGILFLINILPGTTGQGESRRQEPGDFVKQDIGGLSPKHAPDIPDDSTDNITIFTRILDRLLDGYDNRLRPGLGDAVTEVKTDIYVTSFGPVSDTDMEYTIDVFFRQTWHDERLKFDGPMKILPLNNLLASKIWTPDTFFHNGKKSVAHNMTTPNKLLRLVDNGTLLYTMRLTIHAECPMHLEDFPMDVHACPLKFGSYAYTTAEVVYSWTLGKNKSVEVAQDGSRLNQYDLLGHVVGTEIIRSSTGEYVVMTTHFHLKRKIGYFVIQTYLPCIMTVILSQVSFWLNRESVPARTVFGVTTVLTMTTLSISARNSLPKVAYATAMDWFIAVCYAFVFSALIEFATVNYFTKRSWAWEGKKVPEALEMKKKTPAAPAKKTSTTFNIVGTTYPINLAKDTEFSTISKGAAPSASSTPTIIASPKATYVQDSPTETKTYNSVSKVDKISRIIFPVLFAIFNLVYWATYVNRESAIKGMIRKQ
# [7] = Total plasma concentration in Sprague-Dawley rat at 10 mg/kg, po measured after 60 mins by LC-MS/MS analysis; format: ADME, organism-based
# In short: (§5)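 Sprague-Dawley rats (n = 3 per time point) were given 10 mg/kg p.o. Total plasma concentrations were taken at 15, 30, 60 and 120 min. Brain levels of the dosed ligand and of the carboxylic acid metabolite were taken at 60 or 120 min.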
# Liver [8] = assay: Metabolic stability in mouse liver microsomes assessed as compound remaining at 4 uM measured after 30 mins in presence of NADPH by LC-MS/MS analysis; format: ADME, microsome; details: 0.5 h; in short: as §2
# Mus musculus [9] = assay: Toxicity in Swiss Webster mouse assessed as sedation-like behavior at 30 mg/kg, ip measured after 30 mins; format: organism-based; details: in vivo, 0.5 h; in short: as §3
# [10] = Cytotoxicity against HEK293T cells assessed as viable cells measured after 18 hrs by CellTiter-Glo assay; format: cell-based, HEK-293T; details: human, read-out: LD50
# In short: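 HEK293T cells were exposed to compound for 18 h (n = 4). Viable cells were quantified with CellTiter-Glo, and LD50 was derived.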
# Liver [11] = assay: Metabolic stability in human liver microsomes assessed as compound remaining at 4 uM measured after 30 mins in presence of NADPH by LC-MS/MS analysis; format: ADME, microsome; details: 0.5 h; in short: as §2
# [12] = Drug uptake in Sprague-Dawley rat brain at 10 mg/kg, po measured after 60 mins by LC-MS/MS analysis; format: ADME, organism-based; details: read-out: Drug uptake; in short: as §5
# Mus musculus [13] = assay: Toxicity in Swiss mouse assessed as change in motor coordination by measuring number of falls from the rotating rod at 10 mg/kg, ip administered 30 mins prior to testing measured for 2 mins by rotarod test relative to control; format: organism-based; details: in vivo; in short: as §1
structure (smiles),measurement,setting,value
C#Cc1ccc2c(c1)C(c1ccccn1)=NCc1c(-c3nc(CC)no3)ncn1-2,Activity,Mus musculus [1],Toxic
same,Stability,Liver [2],97%
same,Activity,Mus musculus [3],Active
same,EC50,[4],> 20 µM
same,Activity,Mus musculus [5],Active
same,EC50,[6],3.02 µM
same,concentration at 1 h,[7],1720 nM
same,Stability,Liver [8],92%
same,Activity,Mus musculus [9],Toxic
same,CC50 at 18 h,[10],> 100 µM
same,Stability,Liver [11],91%
same,concentration at 1 h,[12],3090 nM
same,Activity,Mus musculus [13],Toxic
